Screening results (PubChem BioAssay)
A selection: hits, their analogues and other compounds. The true share with any hit is near 2.3%.
CHT block – inhibitors of human choline transporter CHT. CHT-expressing cells, membrane potential dye, choline response; stronger effect = lower value. Q9GZV3. 310,000 compounds, 0.86% hits. B-score at 10 µM;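 active = B-score over 3 SD under the library average, and starting fluorescence ratio not unusually high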;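 note: choline stimulus applied at its EC90 after an EC20 pre-addition; B-score computed on integrated fluorescence ratio after choline addition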
NR2E3 ag-1 – agonists of human nuclear receptor NR2E3; Q9Y5X4; GST-NR2E3/biotin-RetCOR TR-FRET, 1536-well; inhibition of corepressor binding, % at 4.78 µM; 320,000 compounds, 0.12% hits; AID 2300;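 active = percent inhibition above the cutoff of mean plus 3 SD of all tested compounds, set per screening campaign, cut at about 20% in these data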;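 note: 0% = DMSO wells and 100% = biotin wells as full block of FRET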
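Material: NR2E3–RetCOR corepressor complex / Incubation: Compound–protein incubation for 5 h at 4 °C / Dosing: compound at 4.8 µM, single dose / Detection: time-resolved FRET / Benchmarks: high control biotin, low control 0.6% DMSO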
COUP-TFII inh – inhibitors of human COUP-TFII (NR2F2); inhibition, % at 8.6 µM; 370,000 compounds, 0.7% hits; HEK293T NGFI-A luciferase reporter, luminescence; P24468; AID 686940;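 active = inhibition above a per-plate cutoff, mean inhibition of test wells between control levels plus 3 SD, cut at about 38% in these data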;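 note: cells cotransfected with COUP-TFII expression vector driving the NGFI-A reporter; 0% = median of COUP-TF2 test wells and 100% = reporter-only cells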
Target sequence (P24468 whole entry, looked up): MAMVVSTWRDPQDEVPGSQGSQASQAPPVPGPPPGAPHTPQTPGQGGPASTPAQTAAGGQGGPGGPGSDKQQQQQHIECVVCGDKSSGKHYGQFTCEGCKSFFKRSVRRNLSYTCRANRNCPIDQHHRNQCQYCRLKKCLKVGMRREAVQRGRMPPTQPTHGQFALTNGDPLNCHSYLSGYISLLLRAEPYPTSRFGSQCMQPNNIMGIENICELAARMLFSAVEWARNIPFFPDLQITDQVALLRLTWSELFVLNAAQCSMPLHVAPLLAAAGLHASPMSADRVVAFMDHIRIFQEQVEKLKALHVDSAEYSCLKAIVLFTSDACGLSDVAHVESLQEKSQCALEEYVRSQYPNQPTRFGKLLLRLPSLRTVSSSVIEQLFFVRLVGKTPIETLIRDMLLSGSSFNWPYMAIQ
NR2E3 ag-2 – agonists of human NR2E3 nuclear receptor. 360,000 compounds, 0.35% hits. Q9Y5X4. CHO-S Gal4-NCOR/VP16-NR2E3 two-hybrid, luciferase. inhibition of corepressor binding, % at 3.98 µM;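 active = inhibition above the mean of all tested compounds plus 3 SD, cut at about 70% in these data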;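 note: 0% = DMSO with NR2E3 transfected cells and 100% = cells lacking NR2E3 construct; higher means lower luciferase signal from less NR2E3 corepressor binding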
CHT PAM – allosterically activates the human high affinity choline transporter | B-score at 10 µM | CHT-expressing cells, membrane potential dye, choline EC20; stronger effect = higher value; LV-AA mutant CHT in HEK293 cells | 310,000 compounds, 0.49% hits | Q9GZV3;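 active = initial fluorescence not abnormally high and integrated response B-score, plate-corrected, over 3 SD above library mean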
GalR3 antagonist – human GalR3 antagonism | AID 651719 | 360,000 compounds, 0.44% hits | inhibition, % at 3 µM | HEK293 GalR3-CNG cAMP membrane potential fluorescence; galR3 body fused to GalR1 C-terminus | O60755;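 active = inhibition above the screen-wide average plus 3 SD, cut at about 13% in these data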;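 note: forskolin and galanin both at EC90 stimulate the cells; cAMP rise reported by CNG channel membrane potential dye signal; 0% = forskolin plus galanin with DMSO and 100% = forskolin alone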
Target sequence (O60755 1-299 limits assumed): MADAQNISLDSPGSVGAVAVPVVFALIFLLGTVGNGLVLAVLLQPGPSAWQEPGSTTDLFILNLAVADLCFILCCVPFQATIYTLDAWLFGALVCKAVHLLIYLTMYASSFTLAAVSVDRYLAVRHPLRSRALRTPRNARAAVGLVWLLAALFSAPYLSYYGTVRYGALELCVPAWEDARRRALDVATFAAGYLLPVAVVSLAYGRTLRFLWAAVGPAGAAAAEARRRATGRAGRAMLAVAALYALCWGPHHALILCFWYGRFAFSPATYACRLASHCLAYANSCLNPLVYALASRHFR
NR2E3 ag conf – confirmation of human NR2E3 agonists | CHO-S mammalian two-hybrid NR2E3-NCOR, luciferase luminescence | inhibition, % at 3.98 µM | 2,300 compounds, 51% hits | shares compounds with NR2E3 ag-2;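 active = average inhibition above a cutoff equal to the mean inhibition of all tested compounds plus one SD, cut at about 70% in these data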;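 note: 0% = DMSO in NR2E3 cells and 100% = DMSO in cells lacking NR2E3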
GAL4-VP16 luc – counter-screen for NR2E3 agonists: GAL4-VP16 reporter inhibitors. 2,300 compounds, 29% hits. inhibition, % at 3.98 µM. shares compounds with NR2E3 ag-2. CHO-S GAL4-VP16 luciferase reporter, luminescence;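 active = mean inhibition above a cutoff equal to the average over all tested compounds plus one standard deviation, cut at about 70% in these data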;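 note: luciferase from a UAS reporter driven by GAL4-VP16 transactivation; 0% = DMSO with VP16-transfected cells and 100% = DMSO with cells lacking VP16; higher means less reporter light so more repression of VP16 activity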
GalR3 conf – confirmation of human galanin receptor 3 antagonists; shares compounds with GalR3 antagonist; inhibition, % at 3 µM; 1,600 compounds, 59% hits; AID 652245; HEK293 GalR3 CNG cAMP biosensor, membrane potential fluorescence; galR3 fused to GalR1 carboxy tail; challenged with forskolin and galanin at EC90;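 active = inhibition above the primary screen's cutoff, the mean inhibition of all screened compounds plus 3 SD, cut at about 13% in these data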;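 note: 0% = forskolin plus galanin and 100% = forskolin alone with DMSO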
HEK-CNG parental – parental cell agonism counter-screen for GalR3 antagonists; shares compounds with GalR3 antagonist; HEK293-CNG parental cells, cAMP membrane potential fluorescence; normalised: DMSO wells 0%, forskolin wells 100%; activation, % at 3 µM; 1,600 compounds, 10% hits; in the data active = activation above about 1.3%
Gal4-VP16 ctr – inhibits VP16 reporter, flagging COUP-TFII antagonist hits; HEK293 Gal4-VP16 luciferase reporter, luminescence; AID 687007; 2,500 compounds, 25% hits; inhibition, % at 8.5 µM; shares compounds with COUP-TFII inh; in the data active = inhibition above about 13%
COUP-TFII conf – COUP-TFII (NR2F2) inhibition, confirmation assay; shares compounds with COUP-TFII inh; HEK293 NGFI-A luciferase reporter, luminescence; inhibition, % at 8.5 µM; 2,500 compounds, 45% hits; AID 687008;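 active = mean inhibition over three repeats above a set limit taken from the earlier primary screen, cut at about 38% in these data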;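 note: 100% = cells given the luciferase reporter alone without the COUP-TF2 vector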
* hit, by the source's call.

Screening Cc1cc(-n2c(C)cc(C(=O)CSc3ncnc4ccccc34)c2C)no1 returned CHT block inactive, NR2E3 ag-1 2.8, COUP-TFII inh 53.9*, NR2E3 ag-2 91.6*, CHT PAM inactive, GalR3 antagonist 91.1*, NR2E3 ag conf 96.9*, GAL4-VP16 luc 86.4*, GalR3 conf 2.9, HEK-CNG parental -0.1, Gal4-VP16 ctr -3.6 and COUP-TFII conf 60.0*.
CC1CCCC/C1=N\NC(=S)NCCc1ccccc1 (stereo not given) was read as CHT block inactive, NR2E3 ag-1 -1.1, COUP-TFII inh 0.1, NR2E3 ag-2 49.9, CHT PAM inactive, GalR3 antagonist -5.4, NR2E3 ag conf -7.4 and GAL4-VP16 luc -5.0.
`CCC1CCCCN1S(=O)(=O)c1ccc(NC(=O)c2ccncc2)cc1` (stereo not given) gave CHT block inactive, NR2E3 ag-1 1.3, COUP-TFII inh 61.0*, NR2E3 ag-2 95.8*, CHT PAM inactive, GalR3 antagonist -1.0, NR2E3 ag conf 66.6, GAL4-VP16 luc 62.8, Gal4-VP16 ctr 7.4 and COUP-TFII conf 57.1*.
CCc1ccccc1NC(=O)COC(=O)c1c(C)nsc1NC was read as NR2E3 ag-1 3.1, COUP-TFII inh 13.3, NR2E3 ag-2 20.6 and GalR3 antagonist -3.2.
For CNC(=O)OCc1nc(SSC(C)(C)C)n(C)c1COC(=O)NC the results were COUP-TFII inh -48.8, NR2E3 ag-2 55.4, GalR3 antagonist -1.1, NR2E3 ag conf 27.8 and GAL4-VP16 luc 12.2.
For OC[C@@H]1CN(Cc2ccc(-c3ccccc3)cc2)C[C@H](n2cnc3c(NC4CCC4)ncnc32)O1 the results were COUP-TFII inh 68.8*, NR2E3 ag-2 80.0*, GalR3 antagonist 2.6, NR2E3 ag conf 91.2*, GAL4-VP16 luc 78.8*, Gal4-VP16 ctr -4.1 and COUP-TFII conf 44.8*.
Screening CC(COc1ccc(C#N)cc1F)CN1CCC(C(O)(c2ccccc2)c2ccccc2)CC1 (stereo not given) returned COUP-TFII inh -3.7.
COC1=CC(=O)c2c(ccc3ncnc(N)c23)C1=O was read as COUP-TFII inh 54.8*, NR2E3 ag-2 101.8*, GalR3 antagonist -7.9, NR2E3 ag conf 100.6*, GAL4-VP16 luc 100.6*, Gal4-VP16 ctr 62.1* and COUP-TFII conf 44.1*.
For Cc1ccc(NS(=O)(=O)c2ccc3c(c2)NC(=O)CCS3)cc1C the results were CHT block inactive, NR2E3 ag-1 -0.7, COUP-TFII inh -0.2, NR2E3 ag-2 53.6, CHT PAM inactive, GalR3 antagonist -8.0, NR2E3 ag conf -1.6 and GAL4-VP16 luc 22.2.
Screening CCOC(=O)c1c2c(n(-c3ccc(OC)cc3)c1C)C(=O)C(=O)c1ccccc1-2 returned NR2E3 ag-2 62.5, NR2E3 ag conf 29.7 and GAL4-VP16 luc -15.6.
Screening COc1ccc(-c2noc(CCCCC(=O)N3CCN(c4cc(C)ccc4C)CC3)n2)cc1 returned COUP-TFII inh 82.0*, NR2E3 ag-2 99.4*, GalR3 antagonist 96.7*, NR2E3 ag conf 96.5*, GAL4-VP16 luc 84.4*, GalR3 conf 105.2*, HEK-CNG parental -0.9, Gal4-VP16 ctr 21.7* and COUP-TFII conf 65.2*.
Screening O=C(NCCc1ccccc1)c1ccc2c(c1)OCCCO2 returned CHT block inactive, NR2E3 ag-1 0.7, COUP-TFII inh 88.0*, NR2E3 ag-2 87.4*, CHT PAM inactive, GalR3 antagonist -2.8, NR2E3 ag conf 66.0, GAL4-VP16 luc 57.2, Gal4-VP16 ctr 71.9* and COUP-TFII conf 90.8*.
CCOC(=O)[C@]12CCCCC/C=C\1N(CCc1ccc(Cl)cc1)C(=O)[C@H]2CC(=O)NCCCOC was read as COUP-TFII inh 9.3.
`NC(=S)N=Nc1c(O)n(CCCl)c2ccc(Cl)cc12` gave CHT block inactive, NR2E3 ag-1 4.7, COUP-TFII inh -8.8, NR2E3 ag-2 50.0, CHT PAM inactive, GalR3 antagonist -3.3, NR2E3 ag conf 33.3 and GAL4-VP16 luc 7.4.
For CCN(CC)CCNC(=O)c1cn(CC)c2ccc(S(=O)(=O)N(C)C)cc2c1=O the results were CHT block inactive, NR2E3 ag-1 3.3, COUP-TFII inh 7.3, NR2E3 ag-2 -35.8, CHT PAM inactive and GalR3 antagonist -2.2.
`CCOC(=O)N1C(=O)C[C@](Sc2ccc(OC)cc2)(C(=O)N(C)C)[C@H]1c1ccc(OC)cc1` gave COUP-TFII inh 8.2.
For CCOC(=O)C1CCCN(S(=O)(=O)c2ccc(S(=O)(=O)N(CC)CC)cc2)C1 (stereo not given) the results were CHT block inactive, NR2E3 ag-1 0.9, COUP-TFII inh 68.0*, NR2E3 ag-2 83.7*, CHT PAM inactive, GalR3 antagonist 92.0*, NR2E3 ag conf 97.1*, GAL4-VP16 luc 88.5*, Gal4-VP16 ctr 10.5 and COUP-TFII conf 65.7*.
CCOC(=O)Cn1cc(CN2C(C(=O)OC)CN(Cc3ccc(Cl)cc3)CCS2(=O)=O)nn1 (stereo not given) was read as COUP-TFII inh -17.6.
For Cc1nn(Cc2ccc(C(=O)NC(C)(C)C)o2)c(C)c1Br the results were CHT block inactive, NR2E3 ag-1 -2.3, COUP-TFII inh 48.0*, NR2E3 ag-2 57.2, CHT PAM inactive, GalR3 antagonist -4.7, NR2E3 ag conf 61.2, GAL4-VP16 luc 63.4, Gal4-VP16 ctr 0.8 and COUP-TFII conf 33.5.
COC(=O)C1CN(Cc2ccc(C)cc2)CCS(=O)(=O)N1Cc1cn(Cc2ccc(OC)cc2)nn1 (stereo not given) was read as COUP-TFII inh 2.9.
